The source made the active and inactive calls. No cut-off for these calls is given here.
What was measured:
Adenosine receptor A3 = molecular target: T1, Adenosine receptor A3 (Homo sapiens, UniProt P0DMS8); assay: Displacement of [3H]PSB-11 from human recombinant adenosine A3 receptor expressed in CHO cells; assay type: cell-based
T1 sequence (P0DMS8 whole entry): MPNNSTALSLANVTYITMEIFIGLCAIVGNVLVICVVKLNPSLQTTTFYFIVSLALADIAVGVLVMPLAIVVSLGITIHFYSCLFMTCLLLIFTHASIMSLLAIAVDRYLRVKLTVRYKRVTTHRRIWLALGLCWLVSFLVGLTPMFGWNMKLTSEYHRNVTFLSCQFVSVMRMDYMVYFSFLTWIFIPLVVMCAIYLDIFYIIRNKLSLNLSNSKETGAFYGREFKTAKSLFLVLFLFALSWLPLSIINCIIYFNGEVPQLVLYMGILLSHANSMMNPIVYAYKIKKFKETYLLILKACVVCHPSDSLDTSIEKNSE

[1] = molecular target: T2, Adenosine receptor A3 (Homo sapiens) (UniProt P0DMS8); assay: Displacement of [3H]PSB-11 from human recombinant adenosine A3 receptor expressed in CHO cells at 10 uM; assay type: cell-based
T2 sequence (whole entry): T1 sequence (P0DMS8 whole entry)
Outline: (§1)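 CHO cell membranes expressing the human receptor. Radioligands: A1 [3H]CCPA; A2B [3H]ZM241385 or [3H]PSB-603; A3 [3H]PSB-11. […] Potent compounds run at 6–7 concentrations spanning 3 orders of magnitude; Ki ± SEM.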

Adenosine receptor A2a [2] = molecular target: T3, Adenosine receptor A2a (Rattus norvegicus, UniProt P30543); assay: Displacement of [3H]MSX-2 from rat adenosine A2A receptor
T3 sequence (P30543 whole entry): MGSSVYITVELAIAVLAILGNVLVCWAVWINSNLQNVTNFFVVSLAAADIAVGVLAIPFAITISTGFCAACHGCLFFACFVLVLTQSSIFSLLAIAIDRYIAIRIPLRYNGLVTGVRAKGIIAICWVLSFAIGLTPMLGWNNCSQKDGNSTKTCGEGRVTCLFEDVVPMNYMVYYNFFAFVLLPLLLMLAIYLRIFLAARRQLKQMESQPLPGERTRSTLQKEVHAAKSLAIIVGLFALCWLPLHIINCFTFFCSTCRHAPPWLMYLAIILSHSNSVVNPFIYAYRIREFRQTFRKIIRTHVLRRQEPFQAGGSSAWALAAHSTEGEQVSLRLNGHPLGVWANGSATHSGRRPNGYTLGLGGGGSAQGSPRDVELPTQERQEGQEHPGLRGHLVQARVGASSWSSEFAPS

Adenosine receptor A2a [3] = molecular target: T3, Adenosine receptor A2a; assay: Displacement of [3H]MSX-2 from rat adenosine A2A receptor in presence of 100 mM NaCl
Adenosine receptor A2a [4] = molecular target: Adenosine receptor A2a (Homo sapiens, UniProt P29274); assay: Antagonist activity human recombinant adenosine A2A receptor expressed in CHO cells assessed as inhibition of NECA-mediated [3H]cAMP accumulation after 15 mins by liquid scintillation counting; assay type: functional, cell-based
Sequence of Adenosine receptor A2a (Homo sapiens, UniProt P29274) (P29274 whole entry): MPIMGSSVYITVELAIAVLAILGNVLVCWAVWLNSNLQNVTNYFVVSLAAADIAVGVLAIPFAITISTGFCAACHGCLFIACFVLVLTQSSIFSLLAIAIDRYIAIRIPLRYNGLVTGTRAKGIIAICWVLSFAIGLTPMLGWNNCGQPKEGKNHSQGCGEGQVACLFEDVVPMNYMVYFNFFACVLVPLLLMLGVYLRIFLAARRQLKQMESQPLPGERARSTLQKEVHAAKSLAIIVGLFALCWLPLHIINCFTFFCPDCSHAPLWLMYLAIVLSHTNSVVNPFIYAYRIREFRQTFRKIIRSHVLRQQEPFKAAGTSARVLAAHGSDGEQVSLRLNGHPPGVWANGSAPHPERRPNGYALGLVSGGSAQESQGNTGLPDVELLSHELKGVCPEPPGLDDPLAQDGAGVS
Outline: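 Stably transfected CHO cells (human A2A), 200,000 cells/well, washed and preincubated 2 h at 37 °C in HBSS (pH 7.3) with 1 U/ml adenosine deaminase. Ro20-1724 (final 40 µM) added for 15 min. NECA dilutions ± a single test concentration in HBSS with 5% DMSO, in triplicate, for 15 min. Hot-lysis; cAMP quantified by [3H]cAMP competition against a standard curve; three separate experiments.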

Mus musculus [5] = assay: Anticonvulsant activity in F1 albino mouse assessed as protection against maximal electroshock-induced seizures at 300 mg/kg, ip after 0.25 hrs; assay type: functional, organism-based; parameters: dose 300 mg/kg
Outline: (§2)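 Male albino F-1 mice (18–25 g), groups of 1–5 (rotorod 2–8). Compound given ip as a suspension in 0.5% methylcellulose at 30, 100 and 300 mg/kg. Seizures by maximal electroshock or subcutaneous pentylenetetrazole; neurotoxicity by rotorod. Read at 0.5 and 4 h, with some at 0.25, 1 and 2 h. Value is the minimum active dose, with protected (or toxic)/tested animals.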

Mus musculus [6] = assay: Anticonvulsant activity in F1 albino mouse assessed as protection against maximal electroshock-induced seizures at 300 mg/kg, ip after 0.5 hrs; assay type: functional, organism-based; parameters: dose 300 mg/kg; outline: as §2
Mus musculus [7] = assay: Anticonvulsant activity in F1 albino mouse assessed as protection against maximal electroshock-induced seizures at 300 mg/kg, ip after 1 hr; assay type: functional, organism-based; parameters: dose 300 mg/kg; outline: as §2
Mus musculus [8] = assay: Anticonvulsant activity in F1 albino mouse assessed as protection against maximal electroshock-induced seizures at 300 mg/kg, ip after 4 hrs; assay type: functional, organism-based; parameters: dose 300 mg/kg; outline: as §2
Mus musculus [9] = assay: Anticonvulsant activity in F1 albino mouse assessed as protection against subcutaneous pentylenetetrazole-induced seizures at 300 mg/kg, ip after 0.25 hrs; assay type: functional, organism-based; parameters: dose 300 mg/kg; outline: as §2
Mus musculus [10] = assay: Anticonvulsant activity in F1 albino mouse assessed as protection against subcutaneous pentylenetetrazole-induced seizures at 300 mg/kg, ip after 0.5 hrs; assay type: functional, organism-based; parameters: dose 300 mg/kg; outline: as §2
Mus musculus [11] = assay: Toxicity in F1 albino mouse assessed as mortality following tonic extension at 300 mg/kg, ip after 1 hr; assay type: organism-based; parameters: dose 300 mg/kg, route intraperitoneal; settings: in vivo
Outline: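 Male albino F-1 mice (18–25 g) were dosed i.p. with a suspension in 0.5% methylcellulose in water at 30, 100 and 300 mg/kg. Screening used MES, subcutaneous pentylenetetrazole (ScMet) and rotorod tests, with 1–5 mice per seizure test.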

Mus musculus [12] = assay: Anticonvulsant activity in F1 albino mouse assessed as protection against subcutaneous pentylenetetrazole-induced seizures at 300 mg/kg, ip after 4 hrs; assay type: functional, organism-based; parameters: dose 300 mg/kg; outline: as §2
Mus musculus [13] = assay: Neurotoxicity in F1 albino mouse assessed as minimal motor impairment at 300 mg/kg, ip after 0.25 hrs by rotorod test; assay type: toxicity, organism-based; parameters: dose 300 mg/kg, route intraperitoneal; settings: in vivo; outline: as §2
Mus musculus [14] = assay: Neurotoxicity in F1 albino mouse assessed as minimal motor impairment at 300 mg/kg, ip after 0.5 hrs by rotorod test; assay type: toxicity, organism-based; parameters: dose 300 mg/kg, route intraperitoneal; settings: in vivo; outline: as §2
Mus musculus [15] = assay: Neurotoxicity in F1 albino mouse assessed as minimal motor impairment at 300 mg/kg, ip after 1 hr by rotorod test; assay type: toxicity, organism-based; parameters: dose 300 mg/kg, route intraperitoneal; settings: in vivo; outline: as §2
Mus musculus [16] = assay: Neurotoxicity in F1 albino mouse assessed as minimal motor impairment at 300 mg/kg, ip after 4 hrs by rotorod test; assay type: toxicity, organism-based; parameters: dose 300 mg/kg, route intraperitoneal; settings: in vivo; outline: as §2
Adenosine receptor A2b = molecular target: T4, Adenosine receptor A2b (Homo sapiens, UniProt P29275); assay: Displacement of [3H]ZM241385 from human adenosine A2B receptor expressed in CHO cells; assay type: cell-based
T4 sequence (P29275 whole entry): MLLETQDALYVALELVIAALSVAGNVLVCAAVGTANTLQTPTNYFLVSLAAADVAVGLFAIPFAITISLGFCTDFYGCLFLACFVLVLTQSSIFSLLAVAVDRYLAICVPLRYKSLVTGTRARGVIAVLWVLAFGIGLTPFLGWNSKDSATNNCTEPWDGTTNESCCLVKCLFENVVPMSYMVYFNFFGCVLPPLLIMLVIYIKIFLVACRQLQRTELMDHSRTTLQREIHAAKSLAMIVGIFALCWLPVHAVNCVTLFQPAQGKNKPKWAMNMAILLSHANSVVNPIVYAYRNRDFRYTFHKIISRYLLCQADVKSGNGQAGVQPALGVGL

[17] = molecular target: T5, Adenosine receptor A2b (Homo sapiens) (UniProt P29275); assay: Displacement of [3H]ZM241385 from human adenosine A2B receptor expressed in CHO cells at 10 uM; assay type: cell-based; outline: as §1
T5 sequence (whole entry): T4 sequence (P29275 whole entry)

[18] = molecular target: T6, Adenosine receptor A1 (Homo sapiens) (UniProt P30542); assay: Displacement of [3H]CCPA from human recombinant adenosine A1 receptor expressed in CHO cells at 10 uM; assay type: cell-based; outline: as §1
T6 sequence (whole entry): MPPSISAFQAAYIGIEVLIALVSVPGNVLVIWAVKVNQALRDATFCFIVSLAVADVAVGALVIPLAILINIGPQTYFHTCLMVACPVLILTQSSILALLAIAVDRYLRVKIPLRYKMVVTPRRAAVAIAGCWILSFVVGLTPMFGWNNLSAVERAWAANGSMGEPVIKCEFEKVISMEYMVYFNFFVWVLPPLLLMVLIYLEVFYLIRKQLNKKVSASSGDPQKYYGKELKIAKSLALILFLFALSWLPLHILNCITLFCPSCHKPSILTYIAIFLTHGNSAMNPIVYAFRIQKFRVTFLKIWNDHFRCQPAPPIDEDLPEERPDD

Adenosine receptor A1 [19] = molecular target: T7, Adenosine receptor A1 (Homo sapiens, UniProt P30542); assay: Displacement of [3H]CCPA from human recombinant adenosine A1 receptor expressed in CHO cells; assay type: cell-based
T7 sequence (P30542 whole entry): T6 sequence (whole entry)

Rattus norvegicus = species: Rattus norvegicus; assay: Selectivity ratio of Ki for adenosine A1 receptor in rat brain cortical membrane to Ki for adenosine A2A receptor in rat brain striatal membrane; assay type: cell membranes
Outline: (§3)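 Ki ratios from radioligand competition binding. Rat A1 used brain cortical membranes and rat A2A used brain striatal membranes. Human A1 and A2A used membranes of CHO cells expressing the receptors. A1 radioligand [³H]CCPA; A2A radioligand [³H]MSX-2. Potent compounds were tested at 6–7 concentrations spanning 3 orders of magnitude.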

[20] = molecular target: T8, Adenosine receptor A1 (Rattus norvegicus) (UniProt P25099); assay: Displacement of [3H]CCPA from adenosine A1 receptor in rat brain cortical membrane at 25 uM; assay type: cell membranes
T8 sequence (whole entry): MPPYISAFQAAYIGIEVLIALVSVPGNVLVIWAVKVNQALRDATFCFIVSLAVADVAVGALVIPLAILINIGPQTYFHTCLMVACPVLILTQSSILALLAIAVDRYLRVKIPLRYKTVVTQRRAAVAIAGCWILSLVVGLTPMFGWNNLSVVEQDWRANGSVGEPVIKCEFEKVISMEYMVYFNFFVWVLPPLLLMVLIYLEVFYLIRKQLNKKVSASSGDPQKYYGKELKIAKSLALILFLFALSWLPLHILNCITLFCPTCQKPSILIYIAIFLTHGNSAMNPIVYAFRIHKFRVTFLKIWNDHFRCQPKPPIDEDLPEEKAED

Adenosine receptor A1 [21] = molecular target: T9, Adenosine receptor A1 (Rattus norvegicus, UniProt P25099); assay: Displacement of [3H]CCPA from adenosine A1 receptor in rat brain cortical membrane; assay type: cell membranes
T9 sequence (P25099 whole entry): T8 sequence (whole entry)

CHO = assay: Selectivity ratio of Ki for human recombinant adenosine A2A receptor expressed in CHO cells to Ki for adenosine A2A receptor in rat brain striatal membrane; assay type: cell-based; outline: as §3

CC1CCC(N2CCCn3c2nc2c3c(=O)n(C)c(=O)n2C)CC1 (mixture of isomers)
Ki (Adenosine receptor A3): > 10000 nM | inhibition [1]: 16% | IC50 (Adenosine receptor A2a [2]): 263 nM | IC50 (Adenosine receptor A2a [3]): 251 nM | Kb (Adenosine receptor A2a [4]): 644 nM | Activity (Mus musculus [5]): inactive | Activity (Mus musculus [6]): inactive | Activity (Mus musculus [7]): inactive | Activity (Mus musculus [8]): inactive | Activity (Mus musculus [9]): inactive | Activity (Mus musculus [10]): Active | Activity (Mus musculus [11]): Toxic | Activity (Mus musculus [12]): inactive | Activity (Mus musculus [13]): Non-toxic | Activity (Mus musculus [14]): Non-toxic | Activity (Mus musculus [15]): Non-toxic | Activity (Mus musculus [16]): Non-toxic | Ki (Adenosine receptor A2b): > 10000 nM | inhibition [17]: 16% | inhibition [18]: 28% | Ki (Adenosine receptor A1 [19]): > 10000 nM | Ratio Ki (Rattus norvegicus): > 100 | inhibition [20]: 38% | Ki (Adenosine receptor A1 [21]): ≥ 25000 nM | Ratio Ki (CHO): 3
